Consider eight molecules from ChEMBL document CHEMBL5370663, “Neurite Outgrowth-Inducing Drimane-Type Sesquiterpenoids Isolated from Cultures of the Polypore Abundisporus violaceus MUCL 56355” (J Nat Prod, 2023).

One data set has as its system L929. Kind of data set: Cytotoxicity against mouse L929 cells incubated for 5 days by MTT assay. The format is toxicity, cell-based. The following applies: l929, 120 h, time 5 day. Summed up: (§1)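 MTT viability test in 96-well plates on KB3.1 (human endocervical adenocarcinoma) and L929 (mouse fibroblast) lines, reported as IC50; epothilone B positive control.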
(In general: Tetrazolium assays rely on reduction of a dye to a coloured formazan, in cell work by metabolically active cells.)

A further data set has as its system Acinetobacter baumannii. Briefly: Antibacterial activity against Acinetobacter baumannii DSM 30008 assessed as bacterial growth inhibition at 66.7 to 0.52 microg/ml incubated overnight by serial dilution assay. In kind it is functional, organism-based. The following applies: dose 66.7-0.52 µg/ml. Summed up:
(§2)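 Broth microdilution MIC. Compounds diluted in methanol across 66.7–0.52 μg/mL; incubated overnight. MIC is the lowest concentration with no visible growth of the test strain. Positive controls were ciprofloxacin, kanamycin, gentamycin and oxytetracycline for bacteria and nystatin for fungi.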

For another data set, the system named is KB 3-1. Briefly: Cytotoxicity against human KB-3-1 cells incubated for 5 days by MTT assay. The following applies: kb 3-1, 120 h, time 5 day. The format is toxicity, cell-based. Summed up:
as §1

For another data set, the system named is PC-12. Briefly: Induction of neurite outgrowth in NGF-treated rat PC12 cells at 5 ug/mL measured after 48 hrs by phase contrast microscopy. The format is functional, cell-based. The following applies: dose 5.0 µg/ml. Summed up:
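PC-12 cells grown in RPMI-1640 with 10% heat-inactivated horse serum, 5% FBS and 2 mM L-glutamine. Seeded at 1.5 × 10^4 cells/well on collagen IV and allowed to attach 6 h at 37 °C, 7.5% CO2. Medium then switched to differentiation medium (1% horse serum) with compound at 5 μg/mL plus NGF 5 ng/mL; DMSO control. Mean neurite length from phase-contrast live imaging at 48 h; five independent experiments, one-tailed t-test.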

The test system of the next data set is Pseudomonas aeruginosa. Briefly: Antibacterial activity against Pseudomonas aeruginosa PA14 assessed as bacterial growth inhibition at 66.7 to 0.52 microg/ml incubated overnight by serial dilution assay. In kind it is functional, organism-based. The following applies: dose 66.7-0.52 µg/ml. Summed up:
as §2

Data set [1] relates to Schizosaccharomyces pombe. Briefly: Antifungal activity against Schizosaccharomyces pombe DSM 70572 assessed as fungal growth inhibition at 66.7 to 0.52 microg/ml incubated overnight by serial dilution assay. In kind it is functional, organism-based. The following applies: dose 66.7-0.52 µg/ml. Summed up:
as §2

The subject of a further data set is Bacillus subtilis. Kind of data set: Antibacterial activity against Bacillus subtilis DSM 10 assessed as bacterial growth inhibition at 66.7 to 0.52 microg/ml incubated overnight by serial dilution assay. The format is functional, organism-based. The following applies: dose 66.7-0.52 µg/ml. Summed up: as §2
In data set [2] the test system is Chromobacterium violaceum. Briefly: Antibacterial activity against Chromobacterium violaceum DSM 30191 assessed as bacterial growth inhibition at 66.7 to 0.52 microg/ml incubated overnight by serial dilution assay. In kind it is functional, organism-based. The following applies: dose 66.7-0.52 µg/ml. Summed up: as §2
The test system of a further data set is Escherichia coli. Kind of data set: Antibacterial activity against Escherichia coli DSM 1116 assessed as bacterial growth inhibition at 66.7 to 0.52 microg/ml incubated overnight by serial dilution assay. In kind it is functional, organism-based. The following applies: dose 66.7-0.52 µg/ml. Summed up: as §2
Another data set relates to Mucor hiemalis. Briefly: Antifungal activity against Mucor hiemalis DSM 2656 assessed as fungal growth inhibition at 66.7 to 0.52 microg/mlincubated overnight by serial dilution assay. In kind it is functional, organism-based. The following applies: dose 66.7-0.52 µg/ml. Summed up:
as §2

Another data set relates to Candida albicans. Kind of data set: Antifungal activity against Candida albicans DSM 1665 assessed as fungal growth inhibition at 66.7 to 0.52 microg/ml incubated overnight by serial dilution assay. The following applies: dose 66.7-0.52 µg/ml. In kind it is functional, organism-based. Summed up: as §2
For the next data set, the system named is Staphylococcus aureus. Briefly: Antibacterial activity against Staphylococcus aureus DSM 346 assessed as bacterial growth inhibition at 66.7 to 0.52 microg/ml incubated overnight by serial dilution assay. The following applies: dose 66.7-0.52 µg/ml. The format is functional, organism-based. Summed up: as §2
The test system of the next data set is Wickerhamomyces anomalus. Kind of data set: Antifungal activity against Pichia anomala DSM 6766 assessed as fungal growth inhibition at 66.7 to 0.52 microg/ml incubated overnight by serial dilution assay. In kind it is functional, organism-based. The following applies: dose 66.7-0.52 µg/ml. Summed up: as §2
The next data set concerns Rhodotorula glutinis. Kind of data set: Antifungal activity against Rhodotorula glutinis DSM 10134 assessed as fungal growth inhibition at 66.7 to 0.52 microg/ml incubated overnight by serial dilution assay. In kind it is functional, organism-based. The following applies: dose 66.7-0.52 µg/ml. Summed up:
as §2

The test system of data set [3] is Mycolicibacterium smegmatis. Briefly: Antibacterial activity against Mycobacterium smegmatis ATCC 700084 assessed as bacterial growth inhibition at 66.7 to 0.52 microg/ml incubated overnight by serial dilution assay. The format is functional, organism-based. The following applies: dose 66.7-0.52 µg/ml. Summed up: as §2

Active and inactive are the calls of the source. The rule behind the calls is not given here.

Consider `C[C@@]12C=C(C(=O)O)[C@@H](O)C[C@H]1[C@](C)(C(=O)O)CCC2`, for which the Activity result in the data set with L929 and with KB 3-1 was “Non-Toxic” throughout. Moreover, the inhibition result (in the data set with Acinetobacter baumannii; with Pseudomonas aeruginosa; in data set [1]; in the data set with Bacillus subtilis; in data set [2]; in the data set on Escherichia coli) was “inactive” each time. Further, the inhibition result (with Mucor hiemalis; in the data set with Candida albicans; in the data set with Staphylococcus aureus; in the data set on Wickerhamomyces anomalus; in the data set on Rhodotorula glutinis; in [3]) was “inactive” each time. Besides, in the data set with PC-12, the outcome was Active.

`C[C@@]12C=C(CO)C(=O)C[C@H]1[C@](C)(C(=O)O)CC[C@@H]2O`: the Activity result in the data set on L929 and with KB 3-1 was “Non-Toxic” throughout. Moreover, the inhibition result (in the data set with Acinetobacter baumannii; in the data set with Pseudomonas aeruginosa; in [1]; in the data set on Bacillus subtilis; in [2]; with Escherichia coli) was “inactive” throughout. Further, the inhibition entry (in the data set with Mucor hiemalis; with Candida albicans; with Staphylococcus aureus; in the data set on Wickerhamomyces anomalus; in the data set with Rhodotorula glutinis; in [3]) was “inactive” each time. The result in the data set on PC-12 was Active.

On to `C[C@]12CCC[C@@](C)(C(=O)O)[C@@H]1CC=C(CO)[C@H]2C=O`, for which the Activity entry in the data set on L929 and with KB 3-1 was “Non-Toxic” each time. Moreover, the inhibition entry (in the data set with Acinetobacter baumannii; in the data set on Pseudomonas aeruginosa; in [1]; in the data set with Bacillus subtilis; in data set [2]; with Escherichia coli) was “inactive” each time. In addition, the inhibition entry (in the data set on Mucor hiemalis; with Candida albicans; in the data set with Staphylococcus aureus; in the data set on Wickerhamomyces anomalus; in the data set with Rhodotorula glutinis; in data set [3]) was “inactive” throughout. Also, the outcome with PC-12 was Active.

`C[C@]12CCC[C@@](C)(C(=O)O)[C@@H]1CC=C1CO[C@H](O)[C@@H]12`: the Activity entry with L929 and in the data set with KB 3-1 was “Non-Toxic” throughout. Further, the inhibition entry (in the data set with Acinetobacter baumannii; in the data set on Pseudomonas aeruginosa; in data set [1]; in the data set on Bacillus subtilis; in [2]; in the data set on Escherichia coli) was “inactive” in each case. The inhibition entry (in the data set with Mucor hiemalis; with Candida albicans; with Staphylococcus aureus; with Wickerhamomyces anomalus; in the data set with Rhodotorula glutinis; in data set [3]) was “inactive” throughout. Besides, the outcome in the data set on PC-12 was Active.

Turning to `C[C@@]12C=C(CO)[C@@H](O)C[C@H]1[C@](C)(C(=O)O)CCC2`, the Activity entry in the data set on L929 and with KB 3-1 was “Non-Toxic” each time. Further, the inhibition entry (in the data set on Acinetobacter baumannii; in the data set with Pseudomonas aeruginosa; in data set [1]; in the data set with Bacillus subtilis; in data set [2]; with Escherichia coli) was “inactive” throughout. Further, the inhibition result (with Mucor hiemalis; with Candida albicans; in the data set on Staphylococcus aureus; in the data set on Wickerhamomyces anomalus; with Rhodotorula glutinis; in data set [3]) was “inactive” each time. Further, the outcome in the data set with PC-12 was Active.

Consider `C[C@@]1(C(=O)O)CCC[C@]2(C)c3cocc3C(=O)C[C@@H]12`, for which the Activity entry in the data set on L929 and with KB 3-1 was “Non-Toxic” each time. In addition, the inhibition entry (in the data set with Acinetobacter baumannii; with Pseudomonas aeruginosa; in data set [1]; with Bacillus subtilis; in data set [2]; with Escherichia coli) was “inactive” each time. In addition, the inhibition entry (in the data set with Mucor hiemalis; with Candida albicans; in the data set on Staphylococcus aureus; in the data set on Wickerhamomyces anomalus; with Rhodotorula glutinis; in [3]) was “inactive” in each case. Further, the outcome in the data set on PC-12 was Active.

As to `C[C@@]1(C(=O)O)CCC[C@]2(C)C3=C(COC3=O)C(=O)C[C@@H]12`, the Activity entry in the data set with L929 and with KB 3-1 was “Non-Toxic” each time. Further, the inhibition result (in the data set with Acinetobacter baumannii; in the data set on Pseudomonas aeruginosa; in data set [1]; in the data set with Bacillus subtilis; in [2]; in the data set on Escherichia coli) was “inactive” each time. In addition, the inhibition result (in the data set on Mucor hiemalis; with Candida albicans; with Staphylococcus aureus; with Wickerhamomyces anomalus; in the data set on Rhodotorula glutinis; in data set [3]) was “inactive” throughout.

As to `COC(=O)[C@H]1C(C(=O)O)=CC[C@@H]2[C@]1(C)CCC[C@@]2(C)C(=O)O`, the Activity entry in the data set on L929 and in the data set with KB 3-1 was “Non-Toxic” throughout. Further, the inhibition entry (in the data set with Acinetobacter baumannii; with Pseudomonas aeruginosa; in data set [1]; in the data set with Bacillus subtilis; in data set [2]; with Escherichia coli) was “inactive” each time. The inhibition entry (with Mucor hiemalis; in the data set on Candida albicans; in the data set on Staphylococcus aureus; in the data set with Wickerhamomyces anomalus; in the data set with Rhodotorula glutinis; in data set [3]) was “inactive” in each case.
